Results on 20 molecules are retold here after ChEMBL document CHEMBL1122456, “Structure-activity relationships for activation of adenylate cyclase by the diterpene forskolin and its derivatives” (J Med Chem, 1983).

Holding throughout (assay type): functional
For assay [1], the species on record is Cavia porcellus. In words: Percent conversion of total labeled nucleotides to cyclic AMP, determined in guinea pig cerebral cortical vesicular entities at 200 uM concentration. Summed up: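 Gray-matter cortex slices from male NIH guinea pigs (300 g) homogenized in O2/CO2-gassed KRB, pH 7.4. The 1000g pellet was labeled with [3H]adenine for 30 min at 37 °C, washed, post-incubated 15 min at 37 °C, and aliquoted. Aliquots were equilibrated 10 min at 37 °C, then given compound at 200 μM for 10 min at 30 °C and stopped with TCA. Read-out is labeled cAMP as percent of total labeled adenine nucleotides, reported as mean ± SEM.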

The species named for assay [2] is Oryctolagus cuniculus. In words: Percent stimulation of adenylate cyclase determined in rabbit heart membranes at 5 uM of compound as compared to 5 uM of forskolin. To be noted: Membrane.
For assay [3], the species on record is Rattus norvegicus. In words: Concentration required to activate rat cerebral cortical adenylate cyclase activity elicited by 200 uM forskolin. In short, it runs like this:
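Fresh crude cortical membranes from male Sprague-Dawley rats (150-175 g). Incubated in 50 mM Tris-HCl pH 7.5 with 1.0 mM IBMX, 5 mM MgCl2, 0.1 mM ATP plus [α-32P]ATP, 0.2 mM EGTA, and a creatine phosphate/creatine kinase regenerating system. About 100 μg protein per assay, 30 °C for 10 min, stopped with TCA, [32P]cAMP isolated. Run in triplicate. EC50 taken from ≥2 curves over 0.01–200 μM. Where full activation was not reached, EC50 is the concentration giving 50% of the maximal activity with 200 μM forskolin.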

SMILES strings stand for the structures.

As a reminder, the EC50 is the midpoint of the concentration-response curve. High values mean lower potency in that assay, low ones higher potency in that assay. `C=C[C@@]1(C)CC(=O)[C@@]2(O)[C@H](O1)C(OC(C)=O)C(OC(C)=O)[C@H]1C(C)(C)CC[C@H](OC(C)=O)C12C` (some centres undefined) had a Conversion in assay [1] of 0.47%. Moreover, the Stimulation in assay [2] worked out at 20%. Besides, in assay [3], the 50% effective concentration (EC50) was > 200 µM.
`C=C[C@@]1(C)CC(=O)[C@@]2(O)[C@H](O1)C(OC=O)C(O)[C@H]1C(C)(C)CC[C@H](O)C12C` (some centres undefined) displayed a Conversion in assay [1] of 0.47%. Besides, the Stimulation in assay [2] is 52%. In addition, the EC50 in assay [3] was 150 µM.
The like results for `C=C[C@@]1(C)CC(=O)[C@@]2(O)[C@H](O1)C(OC(C)=O)C(O)[C@H]1C(C)(C)CCC(=O)C12C` (some centres undefined) were, in that order, 0.76%, 47% and 200 µM.
The like results for `C=C[C@@]1(C)CC(=O)[C@@]2(O)[C@H](O1)C(OC(=O)N(CC)CC)C(O)[C@H]1C(C)(C)CC[C@H](O)C12C` (some centres undefined) were, in that order, 0.84%, 59% and 200 µM.
Turning to `CC(=O)OC1C(O)[C@H]2C(C)(C)CC[C@H](O)C2(C)[C@@]23OC(CO)[C@@](C)(CC2=O)O[C@H]13` (some centres undefined), the Conversion in assay [1] stood at 0.18%. Also, the Stimulation in assay [2] worked out at 0%.
For `C=C[C@@]1(C)CC(=O)[C@@]2(O)[C@H](O1)C(OC(=O)c1cc(OC)c(OC)c(OC)c1)C(O)[C@H]1C(C)(C)CC[C@H](O)C12C` (some centres undefined), the Conversion in assay [1] is 0.26%. In assay [2], this molecule returned a Stimulation of 31%. The EC50 in assay [3] was > 25 µM.
The molecule `C=C[C@@]1(C)CC(=O)[C@@]2(O)[C@H](O1)C(OS(=O)(=O)c1ccc(C)cc1)C(O)[C@H]1C(C)(C)CC[C@H](O)C12C` (some centres undefined) had a Conversion in assay [1] of 0.16%. In addition, in assay [2], the Stimulation was 5%. For the same molecule, the EC50 in assay [3] is > 25 µM.
In assay [1], `C=C[C@@]1(C)C[C@H](O)[C@@]2(O)[C@H](O1)C(OC(C)=O)C(O)[C@H]1C(C)(C)CC[C@H](O)C12C` (some centres undefined) gave a Conversion of 0.97%. The molecule also registered a Stimulation in assay [2] of 49%. The EC50 in assay [3] stood at 50 µM.
On the same counts, the results for `C=C[C@@]1(C)CC(=O)[C@H]2[C@H](O1)C(OC(C)=O)C(O)[C@H]1C(C)(C)CC[C@H](O)C21C` (some centres undefined) are 0.84%, 46% and 100 µM.
`C=C[C@@]1(C)CC(=O)[C@@]23OC(=O)O[C@H]4CCC(C)(C)[C@H](C5OC(=O)OC5[C@H]2O1)C43C` (some centres undefined) came in with a Conversion in assay [1] of 0.25%. The Stimulation in assay [2] came out at 1%.
Regarding `C=C[C@@]1(C)CC(=O)[C@@]2(O)[C@H](O1)C(OC(=O)OCC)C(O)[C@H]1C(C)(C)CC[C@H](O)C12C` (some centres undefined), in assay [1], the Conversion is on record as 4.01%. The Stimulation in assay [2] was 60%. This molecule also had an EC50 in assay [3] of 8 µM.
As to `CC(=O)OC1C(O)[C@H]2C(C)(C)CC[C@H](O)C2(C)[C@@]2(O)C(=O)C[C@](C)(C3CO3)O[C@H]12` (some centres undefined), in assay [1], the Conversion is 0.22%. The Stimulation in assay [2] worked out at 5%.
The like results for `C=C[C@@]1(C)C[C@@H](O)[C@H]2[C@H](O1)C(O)C(O)[C@H]1C(C)(C)CC[C@H](O)C21C` (some centres undefined) were, in that order, 0.41% and 1.6%.
For `CC[C@@]1(C)CC(=O)[C@@]2(O)[C@H](O1)C(OC(C)=O)C(O)[C@H]1C(C)(C)CC[C@H](O)C12C` (some centres undefined), in assay [1], the Conversion turned out to be 0.97%. Moreover, the Stimulation in assay [2] came out at 49%. The same molecule showed an EC50 in assay [3] of 100 µM.
The like results for `C=C[C@@]1(C)CC(=O)[C@@]23OS(=O)O[C@H]4CCC(C)(C)[C@H](C(O)C(OC(C)=O)[C@H]2O1)C43C` (some centres undefined) were, in that order, 1.2%, 28% and > 200 µM.
On to `C=C[C@@]1(C)CC(=O)[C@@]2(O)[C@H](O1)C(O)C(O)[C@H]1C(C)(C)CC[C@H](O)C12C` (some centres undefined), for which the Conversion in assay [1] is 1.37%. The same molecule displayed a Stimulation in assay [2] of 51%. In addition, the EC50 in assay [3] worked out at 20 µM.
`C=C[C@@]1(C)CC(=O)[C@H]2[C@H](O1)C(OC(C)=O)C(O)[C@H]1C(C)(C)CCCC21C` (some centres undefined) had a Conversion in assay [1] of 0.18%. In addition, the Stimulation in assay [2] turned out to be 1%.
The like results for `C=C[C@@]1(C)CC(=O)[C@@]2(O)[C@H](O1)C(OC(C)=O)C(=O)[C@H]1C(C)(C)CCC(=O)C12C` (some centres undefined) were, in that order, 0.17% and 0%.
`C=C[C@@]1(C)CC(=O)[C@@]2(O)[C@H](O1)C(OC(=O)CC)C(O)[C@H]1C(C)(C)CC[C@H](O)C12C` (some centres undefined) came in with a Conversion in assay [1] of 1.07%. The molecule also gave a Stimulation in assay [2] of 67%. The same molecule registered an EC50 in assay [3] of 15 µM.
The like results for `C=C[C@@]1(C)CC(=O)[C@@]2(O)[C@H](O1)C(OC(C)=O)C(O)[C@H]1C(C)(C)CC[C@H](O)C12C` (some centres undefined) were, in that order, 4.4%, 100% and 8 µM.
